pKi: −log10 of the molar value. Activity calls are given as the source filed them. No cut-off for these calls is given here.
What was measured:
Carboxypeptidase A1 [1] = target: T1, Carboxypeptidase A1 (Homo sapiens, UniProt P15085); assay: Inhibition of human CPA1 using AAFP as substrate preincubated for 45 mins to 2 hrs measured at 30 sec intervals for 15 mins by UV/vis-spectrophotometry
T1 sequence (P15085 whole entry): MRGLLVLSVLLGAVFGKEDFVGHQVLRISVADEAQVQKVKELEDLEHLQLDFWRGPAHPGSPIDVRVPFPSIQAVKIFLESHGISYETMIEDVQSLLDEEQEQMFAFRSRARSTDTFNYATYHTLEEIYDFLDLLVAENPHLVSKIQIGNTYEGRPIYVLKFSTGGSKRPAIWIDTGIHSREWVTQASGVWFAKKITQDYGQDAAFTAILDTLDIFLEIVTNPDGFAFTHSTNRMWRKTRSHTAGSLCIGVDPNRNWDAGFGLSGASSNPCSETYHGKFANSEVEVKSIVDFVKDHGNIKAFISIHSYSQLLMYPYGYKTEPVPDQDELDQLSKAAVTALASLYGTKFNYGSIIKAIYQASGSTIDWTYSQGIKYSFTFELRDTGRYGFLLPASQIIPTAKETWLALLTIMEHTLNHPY
Procedure, shortened: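 hCPA1 was used at 1.0x10-8 M with AAFP substrate at 1.0x10-4 M, read at 355 nm. Enzyme and inhibitor were preincubated 45 min at 37 °C before substrate was added. Initial velocities were read every 30 sec for 15 min, in triplicate. Apparent Ki came from a fit to the tight-binding equation.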

[2] = target: T2, Carboxypeptidase B (Homo sapiens) (UniProt P15086); assay: Inhibition of human CPB1 at 1 nM to 1 mM using AAFA as substrate preincubated for 45 mins to 2 hrs measured at 30 sec intervals for 15 mins by UV/vis-spectrophotometry
T2 sequence (whole entry): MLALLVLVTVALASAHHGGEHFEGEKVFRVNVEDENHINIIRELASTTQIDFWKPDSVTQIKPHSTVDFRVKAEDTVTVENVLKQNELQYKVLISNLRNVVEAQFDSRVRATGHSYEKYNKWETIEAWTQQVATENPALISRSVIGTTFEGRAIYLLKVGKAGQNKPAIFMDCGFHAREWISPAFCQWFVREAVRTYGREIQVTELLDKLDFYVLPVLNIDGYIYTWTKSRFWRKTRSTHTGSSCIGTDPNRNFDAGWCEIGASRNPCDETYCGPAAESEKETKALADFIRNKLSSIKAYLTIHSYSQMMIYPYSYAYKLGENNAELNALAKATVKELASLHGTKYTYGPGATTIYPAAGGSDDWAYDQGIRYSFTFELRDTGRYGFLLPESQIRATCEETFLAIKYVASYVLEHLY
Procedure, shortened: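 hCPB1 was used at 6.0x10-9 M with 1.0x10-4 M AAFA, read at 355 nm. After 45 min preincubation with inhibitor at 37 °C, residual activity at varied inhibitor concentrations was followed for 15 min at 30 sec intervals, in triplicate. Kiapp was fitted with the tight-binding equation.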

[3] = target: T3, Carboxypeptidase A1 (Homo sapiens) (UniProt P15085); assay: Inhibition of human CPA1 using AAFP as substrate assessed as association rate constant measured at pre-steady state by spectrophotometry
T3 sequence (whole entry): T1 sequence (P15085 whole entry)

Carboxypeptidase A1 [4] = target: T1, Carboxypeptidase A1; assay: Inhibition of human CPA1 using AAFP as substrate assessed as apparent first-order rate constant measured at pre-steady state by measuring Koff/Kon ratio by spectrophotometry; details: read-out: Ki(app)
[5] = target: T3, Carboxypeptidase A1 (Homo sapiens); assay: Inhibition of human CPA1 using AAFP as substrate assessed as dissociation rate constant measured at pre-steady state by spectrophotometry
Carboxypeptidase A1 [6] = target: T1, Carboxypeptidase A1; assay: Inhibition of human CPA1 using AAFP as substrate measured at pre-steady state by spectrophotometry
Collagenase 3 = Collagenase 3 (Homo sapiens, UniProt P45452); assay: Inhibition of human MMP13 using fluorogenic Mca-Pro-Leu-Gly-Leu-Dpa-Ala-Arg-NH2 peptide as substrate preincubated for 45 mins measured at 30 sec intervals for 15 mins by UV/vis-spectrophotometry
Procedure, shortened: (§1)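 MMPs at nanomolar level with fluorogenic Mca-Pro-Leu-Gly-Leu-Dpa-Ala-Arg-NH2 substrate in 50 mM Tris-HCl pH 6.8, 10 mM CaCl2. Enzyme, inhibitor and buffer preincubated 45 min at 37 °C, then substrate added; initial velocities from 30-sec reads over 15 min, in triplicate.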

HeLa [7] = assay: Cytotoxicity against human HeLa cells by fluorescence confocal microscopy; assay type: cell-based
[8] = target: Cytosolic carboxypeptidase 1 (Homo sapiens) (UniProt Q9UPW5); assay: Inhibition of human CCP1 at 1 nM to mM using tubulin as substrate preincubated for 45 mins measured at 30 sec intervals for 15 mins by UV/vis-spectrophotometry
Procedure, shortened: (§2)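 hCCP1 or hCCP6 at 1.0x10-6 g with tubulin (12.5x10-5 g) as substrate in 20 mM Tris-HCl pH 7.5, 100 mM NaCl. Enzyme, inhibitor and buffer preincubated 45 min at 37 °C before substrate addition; run in triplicate.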

[9] = target: Mast cell carboxypeptidase A (Homo sapiens) (UniProt P15088); assay: Binding affinity to CPA3 expressing human HeLa cells assessed as compound co-localization with CPA3 at 1 to 5 uM treated for 6 hrs followed by cell wash and measured by DAPI-staining based fluorescence confocal microscopy
Procedure, shortened: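 HeLa cells with cytoplasmic hCPA3 expression were treated 6 h with the fluorescent probe at 1 or 5 µM, washed, then imaged by fluorescence confocal microscopy for internalization and co-localization with CPA3.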

Bos taurus = species on record: Bos taurus; assay: Inhibition of bovine trypsin at 1 nM to 1 mM using Nalpha-benzoyl-L-arginine 4-nitroanilide hydrochloride as substrate preincubated for 45 mins measured at 30 sec intervals for 15 mins by UV/vis-spectrophotometry
[10] = target: Carboxypeptidase B2 (Homo sapiens) (UniProt Q96IY4); assay: Inhibition of human TAFI at 1 nM to 1 mM using AAFA as substrate preincubated for 45 mins measured at 30 sec intervals for 15 mins by UV/vis-spectrophotometry
Procedure, shortened: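 Absorbance at 355 nm. Preincubation 45 min at 37 °C with inhibitor before substrate addition. Initial velocities from 30-sec reads over 15 min; triplicates.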

[11] = target: Matrix metalloproteinase-9 (Homo sapiens, UniProt P14780); assay: Inhibition of human MMP9 using fluorogenic Mca-Pro-Leu-Gly-Leu-Dpa-Ala-Arg-NH2 peptide as substrate preincubated for 45 mins measured at 30 sec intervals for 15 mins by UV/vis-spectrophotometry; procedure, shortened: as §1
[12] = target: Cytosolic carboxypeptidase 6 (Homo sapiens) (UniProt Q5VU57); assay: Inhibition of human CCP6 at 1 nM to 1 mM using tubulin as substrate preincubated for 45 mins measured at 30 sec intervals for 15 mins by UV/vis-spectrophotometry; procedure, shortened: as §2
[13] = target: T3, Carboxypeptidase A1 (Homo sapiens); assay: Inhibition of human CPA1 peptide degradation activity at 5 to 500 nM using neurotensin peptide as substrate preincubated for 2 hrs followed by substrate addition and measured up to 7 hrs by MALDI-TOF/TOF spectrometry
Procedure, shortened: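 Human CPA1 (20nM) digested the model peptide neurotensin over a 0-7h time course, with no inhibitor or with inhibitor at 5 and 500nM. Samples were taken at intervals and analyzed by MALDI-TOF MS.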

HeLa [14] = assay: Cytotoxicity against human HeLa cells assessed as reduction in cell viability at 1 to 5 uM after 24 hrs by XTT assay; assay type: cell-based
Procedure, shortened: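 Cells were exposed to compound at 1 and 5 µM for 24h in culture, and viability was then read by the XTT assay.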

Chain of Mast cell carboxypeptidase A (Homo sapiens) (P15088 whole entry): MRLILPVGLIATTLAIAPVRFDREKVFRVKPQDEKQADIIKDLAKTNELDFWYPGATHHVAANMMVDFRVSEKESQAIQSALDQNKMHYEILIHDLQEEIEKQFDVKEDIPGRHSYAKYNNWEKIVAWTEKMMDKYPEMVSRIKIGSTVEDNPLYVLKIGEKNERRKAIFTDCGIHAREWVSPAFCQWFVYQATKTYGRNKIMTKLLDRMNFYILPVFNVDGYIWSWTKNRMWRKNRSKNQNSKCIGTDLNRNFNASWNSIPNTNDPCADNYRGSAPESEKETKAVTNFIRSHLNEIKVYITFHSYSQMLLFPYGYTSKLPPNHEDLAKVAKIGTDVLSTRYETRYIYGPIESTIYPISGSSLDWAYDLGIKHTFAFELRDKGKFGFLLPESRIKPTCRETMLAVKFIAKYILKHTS
Chain of Cytosolic carboxypeptidase 1 (Homo sapiens) (Q9UPW5 whole entry): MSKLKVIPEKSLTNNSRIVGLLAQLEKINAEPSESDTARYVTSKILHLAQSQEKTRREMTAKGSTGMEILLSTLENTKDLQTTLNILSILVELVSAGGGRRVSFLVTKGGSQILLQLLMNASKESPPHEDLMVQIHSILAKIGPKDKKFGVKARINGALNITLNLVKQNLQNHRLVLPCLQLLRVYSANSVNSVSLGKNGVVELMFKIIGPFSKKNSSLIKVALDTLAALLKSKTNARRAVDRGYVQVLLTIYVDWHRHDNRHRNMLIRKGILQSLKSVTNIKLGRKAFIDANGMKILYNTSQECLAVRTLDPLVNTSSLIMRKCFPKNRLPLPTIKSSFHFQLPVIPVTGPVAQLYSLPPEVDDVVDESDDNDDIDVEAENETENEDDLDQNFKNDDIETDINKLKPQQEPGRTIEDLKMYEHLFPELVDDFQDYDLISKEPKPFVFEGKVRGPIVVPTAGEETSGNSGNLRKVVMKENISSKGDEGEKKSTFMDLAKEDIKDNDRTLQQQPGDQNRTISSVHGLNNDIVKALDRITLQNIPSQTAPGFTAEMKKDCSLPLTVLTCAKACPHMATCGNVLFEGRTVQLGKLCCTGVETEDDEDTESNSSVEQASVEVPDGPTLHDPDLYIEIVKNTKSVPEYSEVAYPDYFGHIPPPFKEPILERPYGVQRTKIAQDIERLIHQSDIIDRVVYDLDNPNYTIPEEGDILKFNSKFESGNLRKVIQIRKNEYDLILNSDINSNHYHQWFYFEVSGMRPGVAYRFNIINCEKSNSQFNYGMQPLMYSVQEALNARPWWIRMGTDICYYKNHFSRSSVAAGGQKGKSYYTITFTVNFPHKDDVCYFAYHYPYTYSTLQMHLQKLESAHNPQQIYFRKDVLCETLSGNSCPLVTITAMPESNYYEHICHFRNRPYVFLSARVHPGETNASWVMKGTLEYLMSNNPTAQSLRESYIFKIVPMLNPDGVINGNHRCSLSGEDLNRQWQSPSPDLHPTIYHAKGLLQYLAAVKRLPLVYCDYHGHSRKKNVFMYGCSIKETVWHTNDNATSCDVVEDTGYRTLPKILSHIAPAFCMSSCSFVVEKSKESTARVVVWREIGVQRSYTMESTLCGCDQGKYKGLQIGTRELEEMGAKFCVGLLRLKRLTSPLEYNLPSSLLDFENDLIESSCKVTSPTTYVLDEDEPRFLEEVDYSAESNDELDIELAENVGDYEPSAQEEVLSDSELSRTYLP
Chain of Carboxypeptidase B2 (Homo sapiens) (Q96IY4 whole entry): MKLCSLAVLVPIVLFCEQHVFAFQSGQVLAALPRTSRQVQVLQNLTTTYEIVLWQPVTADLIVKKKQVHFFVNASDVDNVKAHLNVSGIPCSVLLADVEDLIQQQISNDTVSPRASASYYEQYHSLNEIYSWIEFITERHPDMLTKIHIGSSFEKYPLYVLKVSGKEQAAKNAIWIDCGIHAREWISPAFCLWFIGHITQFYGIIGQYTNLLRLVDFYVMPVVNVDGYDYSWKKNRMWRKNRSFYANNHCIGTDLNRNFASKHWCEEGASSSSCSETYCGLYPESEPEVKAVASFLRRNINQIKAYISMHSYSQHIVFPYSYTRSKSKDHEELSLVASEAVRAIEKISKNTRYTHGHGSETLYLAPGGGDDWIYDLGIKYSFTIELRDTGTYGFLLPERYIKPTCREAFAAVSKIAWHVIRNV
Chain of Cytosolic carboxypeptidase 6 (Homo sapiens) (Q5VU57 whole entry): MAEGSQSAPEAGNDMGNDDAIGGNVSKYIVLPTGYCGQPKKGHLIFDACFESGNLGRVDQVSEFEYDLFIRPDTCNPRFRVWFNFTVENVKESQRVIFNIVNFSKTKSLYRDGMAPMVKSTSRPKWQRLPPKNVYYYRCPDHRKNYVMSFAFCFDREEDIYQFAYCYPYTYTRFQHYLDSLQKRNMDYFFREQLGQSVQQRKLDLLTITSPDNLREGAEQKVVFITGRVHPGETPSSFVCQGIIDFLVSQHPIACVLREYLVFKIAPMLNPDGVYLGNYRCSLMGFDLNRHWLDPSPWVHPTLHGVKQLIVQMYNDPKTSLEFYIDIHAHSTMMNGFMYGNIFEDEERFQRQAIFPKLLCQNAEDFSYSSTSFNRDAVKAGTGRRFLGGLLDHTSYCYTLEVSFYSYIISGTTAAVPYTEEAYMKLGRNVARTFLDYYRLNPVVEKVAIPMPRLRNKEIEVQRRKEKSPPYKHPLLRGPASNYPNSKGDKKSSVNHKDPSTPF
Chain of Matrix metalloproteinase-9 (P14780 whole entry): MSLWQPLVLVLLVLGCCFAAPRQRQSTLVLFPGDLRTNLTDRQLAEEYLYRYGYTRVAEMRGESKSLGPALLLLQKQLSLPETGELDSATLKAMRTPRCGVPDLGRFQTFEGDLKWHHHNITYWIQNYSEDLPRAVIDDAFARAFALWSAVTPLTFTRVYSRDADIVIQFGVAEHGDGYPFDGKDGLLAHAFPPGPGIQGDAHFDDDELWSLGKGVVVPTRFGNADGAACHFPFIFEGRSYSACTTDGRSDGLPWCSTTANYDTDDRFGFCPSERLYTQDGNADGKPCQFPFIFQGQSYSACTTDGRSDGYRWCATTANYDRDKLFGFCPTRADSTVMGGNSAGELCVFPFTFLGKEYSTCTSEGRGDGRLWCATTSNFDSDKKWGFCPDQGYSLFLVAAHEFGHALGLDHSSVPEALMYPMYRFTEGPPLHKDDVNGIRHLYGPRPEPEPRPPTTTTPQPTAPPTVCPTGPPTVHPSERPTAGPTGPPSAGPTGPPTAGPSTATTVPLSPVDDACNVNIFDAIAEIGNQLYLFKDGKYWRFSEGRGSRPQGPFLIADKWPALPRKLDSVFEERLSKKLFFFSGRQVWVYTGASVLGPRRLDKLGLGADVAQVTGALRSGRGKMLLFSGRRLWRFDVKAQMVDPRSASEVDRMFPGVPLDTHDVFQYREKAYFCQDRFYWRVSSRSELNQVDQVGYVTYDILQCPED

Row | Compound | pKi (Carboxypeptidase A1 [1]) | inhibition [2] | K [3] [×10⁵ /M/s] | pKi (Carboxypeptidase A1 [4]) | K [5] [×10⁻⁵ /s] | pKi (Carboxypeptidase A1 [6]) | also measured
1 | CC(=O)N[C@@H](CC(C)C)C(=O)N[C@@H](C)P(=O)(O)C[C@@H](CCc1ccccc1)C(=O)O | 10.06 | inactive | 1.27 | 9.33 | 6 | 9.85 | 
2 | C[C@H](NC(=O)[C@H](Cc1ccc(O)cc1)NC(=O)COCCOCCNC(=O)CCOCCOCCOCCNC(=O)CCc1ccc(C(=C\C=C2\N(CCCCS(=O)(=O)O)c3ccc4c(S(=O)(=O)[O-])cc(S(=O)(=O)O)cc4c3C2(C)C)/C=C/C2=[N+](CCCCS(=O)(=O)O)c3ccc4c(S(=O)(=O)O)cc(S(=O)(=O)O)cc4c3C2(C)C)cc1)P(=O)(O)C[C@@H](CCc1ccccc1)C(=O)O | 10.05 | inactive | 2.03 | 9.62 | 4.8 | 10.15 | pKi (Collagenase 3): 6.25; Activity (HeLa [7]): Non-Toxic; inhibition [8]: inactive; Activity [9]: Active; inhibition (Bos taurus): inactive; inhibition [10]: inactive; pKi [11]: 5.59; inhibition [12]: inactive
3 | CC(=O)N[C@@H](CCCCN)C(=O)N[C@@H](C)P(=O)(O)C[C@@H](CCc1ccccc1)C(=O)O | 8.92 | inactive |  |  |  |  | 
4 | C[C@H](NC(=O)[C@H](Cc1ccc(O)cc1)NC(=O)COCCOCCN)P(=O)(O)C[C@@H](CCc1ccccc1)C(=O)O | 9.52 | inactive |  |  |  |  | 
5 | CC(=O)N[C@@H](Cc1ccc(O)cc1)C(=O)N[C@@H](C)P(=O)(O)C[C@@H](CCc1ccccc1)C(=O)O | 9.97 | inactive | 1.44 | 9.28 | 7.6 | 9.80 | inhibition [13]: Active; Activity (HeLa [14]): Non-Toxic
6 | CC(=O)N[C@@H](CCC(=O)O)C(=O)N[C@@H](C)P(=O)(O)C[C@@H](CCc1ccccc1)C(=O)O | 8.51 | inactive |  |  |  |  | 

More lines, main results first:

Row | pKi (Carboxypeptidase A1 [1]) | inhibition [2] | K [3] [×10⁵ /M/s] | pKi (Carboxypeptidase A1 [4]) | K [5] [×10⁻⁵ /s] | pKi (Carboxypeptidase A1 [6]) | Compound | also measured
7 | 8.77 | inactive |  |  |  |  | CC(=O)N1CCC[C@H]1C(=O)N[C@@H](C)P(=O)(O)C[C@@H](CCc1ccccc1)C(=O)O | 
8 | 8.23 | inactive |  |  |  |  | CC(=O)N[C@@H](CO)C(=O)N[C@@H](C)P(=O)(O)C[C@@H](CCc1ccccc1)C(=O)O | 
9 | 9.89 | inactive | 1.33 | 9.28 | 7 | 9.80 | CC(=O)NCCOCCOCC(=O)N[C@@H](Cc1ccc(O)cc1)C(=O)N[C@@H](C)P(=O)(O)C[C@@H](CCc1ccccc1)C(=O)O | 
10 | 10.10 | inactive |  |  |  |  | CC(=O)N[C@@H](CC(C)C)C(=O)N[C@@H](Cc1ccccc1)P(=O)(O)C[C@@H](CCc1ccccc1)C(=O)O | 

Reference: ChEMBL document CHEMBL4411328, “Synthesis and Structural/Functional Characterization of Selective M14 Metallocarboxypeptidase Inhibitors Based on Phosphinic Pseudopeptide Scaffold: Implications on the Design of Specific Optical Probes” (J Med Chem, 2019)
